In ChEMBL document CHEMBL3286090, “Cryptocaryol Structure-Activity Relationship Study of Cancer Cell Cytotoxicity and Ability to Stabilize PDCD4” (ACS Med Chem Lett, 2014):
pIC50: −log10 of the molar value. Active and inactive are the calls of the source. No cut-off for these calls is given here.

Experiments:
HT-29 [1] = experiment: Cytotoxicity against human HT-29 cells after 72 hrs by MTT assay; type: functional, cell-based; settings: HT-29, 72 h
How it was run: (§1)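 Cancer cell lines exposed to compound over a concentration range; viability read by MTT; IC50 in μM derived from dose-response.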

[2] = Cytotoxicity against human H460 cells after 72 hrs by MTT assay; type: functional, cell-based; settings: NCI-H460, 72 h; how it was run: as §1
MCF7 [3] = experiment: Cytotoxicity against human MCF7 cells after 72 hrs by MTT assay; type: functional, cell-based; settings: MCF7, 72 h; how it was run: as §1
[4] = molecular target: T1, Programmed cell death protein 4 (Homo sapiens) (UniProt Q53EL6); experiment: Inhibition of TPA-induced PDCD4 degradation in human MCF7 cells at 1 uM treated 30 mins before TPA challenge measured after 6 hrs by Western blot analysis relative to TPA treated control; type: cell-based
T1 sequence (whole entry): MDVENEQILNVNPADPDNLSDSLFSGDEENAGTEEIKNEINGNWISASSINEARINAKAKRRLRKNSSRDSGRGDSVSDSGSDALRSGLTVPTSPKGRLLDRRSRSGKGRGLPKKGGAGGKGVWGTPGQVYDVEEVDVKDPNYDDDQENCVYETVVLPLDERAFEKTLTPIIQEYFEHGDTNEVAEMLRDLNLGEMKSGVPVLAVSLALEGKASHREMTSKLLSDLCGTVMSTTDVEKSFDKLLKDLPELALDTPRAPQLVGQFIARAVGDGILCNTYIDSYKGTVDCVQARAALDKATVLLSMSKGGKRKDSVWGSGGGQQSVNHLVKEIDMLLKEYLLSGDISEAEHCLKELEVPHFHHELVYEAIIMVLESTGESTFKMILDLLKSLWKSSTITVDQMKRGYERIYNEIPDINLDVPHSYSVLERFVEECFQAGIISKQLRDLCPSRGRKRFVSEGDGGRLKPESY
How it was run: (§2)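 MCF-7 seeded at 100,000 cells/well, grown 24 h, then given cryptocaryol analogues (1 μM) or rapamycin (10 nM). TPA (20 nM) added 30 min later. After a further 6 h, cells scraped and lysed in RIPA. Lysate run on 12% SDS-PAGE, blotted to PVDF, probed for PDCD4 and β-actin, chemiluminescence detection. Signal expressed relative to cells given TPA alone.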

HT-29 [5] = experiment: Potentiation of 5-fluorouracil-induced cytotoxicity against human HT-29 cells after 72 hrs by MTT assay in absence of TPA
HT-29 [6] = experiment: Potentiation of camptothecin-induced cytotoxicity against human HT-29 cells after 72 hrs by MTT assay in presence of TPA; type: functional, cell-based
HT-29 [7] = experiment: Potentiation of camptothecin-induced cytotoxicity against human HT-29 cells after 72 hrs by MTT assay in absence of TPA; type: functional, cell-based
HT-29 [8] = experiment: Potentiation of 5-fluorouracil-induced cytotoxicity against human HT-29 cells after 72 hrs by MTT assay in absence of TPA; type: functional, cell-based
HT-29 [9] = experiment: Potentiation of digitoxin-induced cytotoxicity against human HT-29 cells after 72 hrs by MTT assay in absence of TPA; type: functional, cell-based
How it was run: (§3)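 HT-29 cells pretreated for 12 h with cryptocaryol at 1 μM, with rapamycin at 10 nM as the reference stabilizer, then exposed to digitoxin over a concentration range without TPA. The read-out was the digitoxin IC50 under the combination.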

[10] = molecular target: T1, Programmed cell death protein 4 (Homo sapiens); experiment: Inhibition of TPA-induced PDCD4 degradation in human MCF7 cells at 10 nM treated 30 mins before TPA challenge measured after 6 hrs by Western blot analysis relative to TPA treated control; type: cell-based; how it was run: as §2
HT-29 [11] = experiment: Potentiation of camptothecin-induced cytotoxicity against human HT-29 cells at 1 nM to 10 uM after 72 hrs by MTT assay; type: functional, cell-based
HT-29 [12] = experiment: Potentiation of digitoxin-induced cytotoxicity against human HT-29 cells at 1 uM after 72 hrs by MTT assay in absence of TPA; type: functional, cell-based; how it was run: as §3
HT-29 [13] = experiment: Potentiation of camptothecin-induced cytotoxicity against human HT-29 cells at 1 uM after 72 hrs by MTT assay in presence of TPA; type: functional, cell-based
HT-29 [14] = experiment: Potentiation of camptothecin-induced cytotoxicity against human HT-29 cells at 1 uM after 72 hrs by MTT assay in absence of TPA; type: functional, cell-based
MCF7 [15] = experiment: Potentiation of camptothecin-induced cytotoxicity against human MCF7 cells at 1 nM to 10 uM after 72 hrs by MTT assay; type: functional
MCF7 [16] = experiment: Potentiation of digitoxin-induced cytotoxicity against human MCF7 cells at 1 nM to 10 uM after 72 hrs by MTT assay; type: functional
HT-29 [17] = experiment: Potentiation of digitoxin-induced cytotoxicity against human HT-29 cells at 1 nM to 10 uM after 72 hrs by MTT assay; type: functional, cell-based
MCF7 [18] = experiment: Potentiation of camptothecin-induced cytotoxicity against human MCF7 cells at 1 uM treated 30 mins before TPA challenge measured after 72 hrs by MTT assay; type: functional, cell-based
HT-29 [19] = experiment: Potentiation of 5-fluorouracil-induced cytotoxicity against human HT-29 cells after 72 hrs by MTT assay in presence of TPA; type: functional, cell-based

Structure (SMILES) | pIC50 (HT-29 [1]) | pIC50 [2] | pIC50 (MCF7 [3]) | Ratio [4] | further results
CCCCCCCCCCCCCCC[C@@H](O)C[C@H](O)C[C@H](O)C[C@H](O)C[C@H](O)C[C@@H]1CC=CC(=O)O1 | 5.39 | 5.10 | 4.59 | 3.8 | –
CCCCCCCCCCCCCCC[C@H](C[C@H](O)C[C@H](O)C[C@H](O)C[C@H](O)C[C@@H]1CC=CC(=O)O1)OC(C)=O | 5.62 | 5.40 | 5.05 | 3.6 | –
CO[C@H]1C[C@@H]2CC[C@@H](C)[C@@](O)(O2)C(=O)C(=O)N2CCCC[C@H]2C(=O)O[C@H]([C@H](C)C[C@@H]2CC[C@@H](O)[C@H](OC)C2)CC(=O)[C@H](C)/C=C(\C)[C@@H](O)[C@@H](OC)C(=O)[C@H](C)C[C@H](C)/C=C/C=C/C=C/1C | – | – | – | – | Activity (HT-29 [5]): inactive; Activity (HT-29 [6]): inactive; Activity (HT-29 [7]): inactive; Activity (HT-29 [8]): inactive; Activity (HT-29 [9]): inactive; Ratio [10]: 6.6
CCCCCCCCCCCCCCC[C@H](O)C[C@@H](O)C[C@@H](O)C[C@@H](O)C[C@@H](O)C[C@H]1CC=CC(=O)O1 | 5.38 | 5.27 | 5.09 | 3.6 | Activity (HT-29 [11]): inactive; Activity (HT-29 [12]): inactive; Activity (HT-29 [13]): inactive; Activity (HT-29 [14]): inactive; CI (MCF7 [15]): 0.78; CI (MCF7 [16]): 1.34; Activity (HT-29 [17]): inactive
CCCCCCCCCCCCCCC[C@@H](C[C@@H](O)C[C@@H](O)C[C@@H](O)C[C@@H](O)CCO)OC(C)=O | 2.89 | < 3.00 | 3.79 | 2.8 | –
CCCCCCCCCCCCCCC[C@@H](C[C@H](O)C[C@H](O)C[C@H](O)C[C@H](O)C[C@@H]1CC=CC(=O)O1)OC(C)=O | 5.31 | 5.11 | 4.88 | 1.9 | –
CCCCCCCCCCCCCCC[C@@H](C[C@@H](O)C[C@@H](O)C[C@@H](O)C[C@@H](O)C[C@H]1CC=CC(=O)O1)OC(C)=O | 5.54 | 5.42 | 5.24 | 4.5 | Activity (HT-29 [11]): inactive; Activity (HT-29 [12]): inactive; Activity (MCF7 [18]): inactive; Activity (HT-29 [8]): inactive; Activity (HT-29 [13]): inactive; Activity (HT-29 [14]): inactive; CI (MCF7 [15]): 1.12; CI (MCF7 [16]): 1.04; Activity (HT-29 [17]): inactive; Activity (HT-29 [19]): inactive
CCCCCCCCCCCCCCC[C@H](O)C[C@@H](O)C[C@@H](O)C[C@@H](O)C[C@@H](O)CCO | < 2.82 | < 2.82 | < 3.30 | 1.8 | –
